Test results: publication PMC12145421 (NPJ Science of Food, 2025)
≈ marks a conversion by molar mass, not a printed value.

Tests used:
[1] = Solubility studies of CoQ10 in water by HPLC; assay type: physicochemical
In short: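 The powder was mixed with an equal volume of water to give a supersaturated solution. It was shaken at 200 rpm in a 25 °C water bath for 24 h. CoQ10 was measured by HPLC on a C8 column at 45 °C with methanol at 1 mL/min, against a 0.05–25 μg/mL standard curve. Triplicate independent experiments; mean ± SD.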

[2] = In vivo bioavailability study, plasma CoQ10 after oral administration to rats; settings: male, SD, rat, 15 mg/kg
In short: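 Six-week-old SPF male rats (180–200 g), acclimatised ≥3 days at 23–25 °C with a 12 h light/dark cycle, n = 5 per group, fasted 12 h. Oral 15 mg/kg dose in 0.5% (w/v) sodium CMC. Tail-vein blood at 0, 0.5, 1, 2, 4, 8, 12 and 24 h. Plasma extracted with n-propanol and assayed by HPLC against a 0–3000 ng/mL plasma standard curve. Non-compartmental model; AUC by linear trapezoid.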

- solubility at 24 h [1]: 2.3 µg/mL (≈ 2.66 µM)
- AUC(0-t) [2]: 196 ± 96.9 ng·h/mL
- Cmax [2]: 50.3 ± 5.7 ng/mL
- Tmax ([2]; Tmax, rats, oral, n = 5, plasma CoQ10): ~1 h
Structure (SMILES): COC1=C(OC)C(=O)C(C/C=C(\C)CC/C=C(\C)CC/C=C(\C)CC/C=C(\C)CC/C=C(\C)CC/C=C(\C)CC/C=C(\C)CC/C=C(\C)CC/C=C(\C)CCC=C(C)C)=C(C)C1=O [CoQ10, Coenzyme Q10]
